Publication PMC11350598 (JACS Au, 2024)
Like-named read-outs stand apart in the source and are kept apart here. Marks after values point to notes of the source that are not given here.

Experiments:
[1] = tested on: wild-type (AF) A. ferrooxidans cells; assay: Metal recovery from porphyry molybdenite processing concentrate; assay type: cell-based; settings: for binding during reactions with process concentrate: data not shown; for efficiency of recovery: diluted acidic wastewater from molybdenite processing, pH 1.6
Procedure, shortened: (§1)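 Wild-type *A. ferrooxidans* and strains engineered to (over)express wild-type (AFWP) or mutant (AFMP) ModA/WtpA oxyanion-binding protein (AFE_1498) were each reacted with diluted acidic wastewater from the washing and extraction steps of porphyry molybdenite processing. The wastewater held molybdenum and rhenium as major components, at pH 1.6. Mo and Re recovery efficiency after binding was compared with wild-type cells.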

AFMP cells = assay: as above; assay type: cell-based, A. ferrooxidans; settings: for binding during reactions with process concentrate: data not shown; for efficiency of recovery: diluted acidic wastewater from molybdenite processing
Procedure, shortened: as §1

[2] = tested on: wild-type (AF) A. ferrooxidans cells; assay type: cell-based; settings: for binding capacity: 1 mM mixed metal solution, pH 1.8
[3] = tested on: AFWP (engineered A. ferrooxidans overexpressing wild-type ModA/WtpA); assay: Metal binding by cells in synthetic metal solutions; assay type: cell-based; settings: for binding capacity to other oxyanion metals: Figure S6; for binding capacity / fold higher binding capacity compared to wild-type cells: pH 1.8
[4] = tested on: AFMP (engineered A. ferrooxidans expressing mutant ModA/WtpA); assay: as above; assay type: cell-based; settings: for binding capacity to other oxyanion metals: Figure S6
[5] = tested on: wild-type ModA/WtpA protein (AFE_1498); assay: Metal binding in vitro by purified protein; parameters: species or system A. ferrooxidans; settings: pH 1.8, 1:1 molar ratio
Procedure, shortened: (§2)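 Purified polyHis-tagged protein (Ni-NTA resin, then size exclusion chromatography; about 35 kDa on SDS-PAGE). It was incubated 1 h at pH 1.8 with a solution of one oxyanion: molybdate, tungstate, chromate or perrhenate. Binding efficiency was taken after the incubation. Error bars are one standard deviation, and p < 0.05 versus wild-type protein for the same metal.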

[6] = tested on: mutant (G9C/A166C) ModA/WtpA protein; assay: Metal binding in vitro by purified protein; parameters: species or system A. ferrooxidans; settings: pH 1.8, 1:1 molar ratio
Procedure, shortened: as §2

[7] = target: wild-type ModA/WtpA protein; assay: Quenching of intrinsic tryptophan fluorescence, Langmuir isotherm fit; assay type: binding, A. ferrooxidans; settings: read-out: dissociation constant, pH 1.8
Procedure, shortened: (§3)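 Purified polyHis-tagged protein (Ni-NTA resin, then size exclusion chromatography) at a fixed amount, titrated at pH 1.8 with varying initial concentrations of molybdate, tungstate, chromate or perrhenate. Significance was p < 0.05 versus wild-type protein for the same metal.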

mutant ModA/WtpA protein = assay: as above; assay type: binding, A. ferrooxidans; settings: pH 1.8; for Kd: read-out: dissociation constant, mutant protein
Procedure, shortened: as §3

[8] = cited from earlier work
AFWP cells = assay: Metal recovery from porphyry molybdenite processing concentrate; assay type: cell-based, A. ferrooxidans; settings: pH 1.6; for efficiency of recovery: diluted acidic wastewater from molybdenite processing
Procedure, shortened: as §1

[9] = 1 mM mixed metal solution, pH 1.8
[10] = 1 mM pure metal solution, pH 1.8
[11] = diluted process concentrate, pH 1.6

Row | Molecule | binding efficiency (bound) [5] | binding efficiency (bound) [6] | Kd [7] | Kd (mutant ModA/WtpA protein) | binding capacity ([2]; wild-type AF) | binding capacity ([3]; 1 mM mixed metal solution) | binding capacity ([3]; 1 mM pure metal solution) | fold higher binding capacity compared to wild-type cells ([3]; 1 mM pure metal solution) | binding capacity [4, 9] | binding capacity [4, 10] | fold higher binding capacity compared to wild-type cells [4, 10] | pKa ([8]; ref [4],[47]) | further results
1 | [As] [arsenic] |  |  |  |  |  |  |  |  |  |  |  |  | binding during reactions with process concentrate [1]: nonspecific binding; binding during reactions with process concentrate (AFMP cells): nonspecific binding
2 | phosphate |  |  |  |  |  |  |  |  |  |  |  |  | binding capacity to other oxyanion metals ([2]; wild-type AF, Figure S6): did not show significant binding capacity; binding capacity to other oxyanion metals [3]: did not show significant binding capacity; binding capacity to other oxyanion metals [4]: did not show significant binding capacity
3 | [O]=[Cr](=[O])([O-])[O-] [chromate] | nearly all | nearly all | 0.5 ± 0.11 µM | 0.48 ± 0.07 µM | 0.03 fg/cell | 0.06 fg/cell | 0.6 fg/cell | 1.3 fold | 0.07 fg/cell | 0.6 fg/cell | 1.3 fold | 6.5 | 
4 | [O]=[Mo](=[O])([O-])[O-] [molybdate] | nearly all | nearly all | 0.32 ± 0.03 µM | 0.15 ± 0.01 µM | 3.6 fg/cell | 5.9 fg/cell | 18 fg/cell | 1.4 fold | 8.4 fg/cell | 18 fg/cell | 1.4 fold | 3.8 | fold lower Kd (higher affinity) of mutant protein than wild-type protein (mutant ModA/WtpA protein): 2 fold; efficiency of recovery [1]: 6.0 ± 0.1%; efficiency of recovery (AFWP cells): 12 ± 1%; fold more recovered compared to wild-type AF cells (AFWP cells; diluted process concentrate): 2 fold; efficiency of recovery (AFMP cells; pH 1.6): 12 ± 1%; fold more recovered compared to wild-type AF cells (AFMP cells; [11]): 2 fold
5 | O=[As][O-].[Na+] [arsenite] |  |  |  |  |  |  |  |  |  |  |  |  | binding capacity to other oxyanion metals [2]: did not show significant binding capacity; binding capacity to other oxyanion metals [3]: did not show significant binding capacity; binding capacity to other oxyanion metals [4]: did not show significant binding capacity
6 | [O]=[Re](=[O])(=[O])[O-] [perrhenate] | 1.4% | 93% | 1 ± 0.1 µM | 0.16 ± 0.03 µM |  |  |  |  |  | 1.3 fg/cell | 5 fold |  | fold lower Kd (higher affinity) of mutant protein than wild-type protein (mutant ModA/WtpA protein): 6 fold; fold higher binding capacity than wild-type AF and AFWP cells [4, 9]: 2.7 fold; fold higher binding capacity compared to AFWP cells [4, 10]: 2 fold; efficiency of recovery [1]: 1.7 ± 0.1%; efficiency of recovery (AFWP cells): 1.9 ± 0.2%*^,**; efficiency of recovery (AFMP cells; pH 1.6): 5.7 ± 0.1%*^,**; fold more recovered than wild-type and AFWP cells (AFMP cells; [11]): 3 fold; pKa ([8]; ref [47]): −1.25
7 | [Se] [selenium] |  |  |  |  |  |  |  |  |  |  |  |  | binding during reactions with process concentrate [1]: nonspecific binding; binding during reactions with process concentrate (AFMP cells): nonspecific binding
8 | [Fe+2] [iron] | 1.7 ± 0.3% | 1.3 ± 0.5% |  |  | 0.04 fg/cell | 0.04 fg/cell |  |  | 0.04 fg/cell |  |  |  | 
9 | [O]=[W](=[O])([O-])[O-] [tungstate] | nearly all | nearly all | 0.49 ± 0.11 µM | 0.36 ± 0.06 µM |  | 0.02 fg/cell | 0.23 fg/cell | 2 fold | 0.04 fg/cell | 0.24 fg/cell | 2 fold | 6.7 | 
